Results of several laboratories.
Compare with care: the assays were run in different laboratories.
ADRA1A: Alpha-1A adrenergic receptor (ADRA1A, Homo sapiens, UniProt P35348)
OPRK1: Kappa-type opioid receptor (OPRK1, Cavia porcellus, UniProt P41144)
GLP2R: Glucagon-like peptide 2 receptor (GLP2R, Homo sapiens, UniProt O95838)

C[C@H]1CC[C@@]2(OC1)O[C@H]1C[C@H]3[C@@H]4CC[C@@H]5C[C@@H](O[C@@H]6O[C@H](CO)[C@H](O)[C@H](O)[C@H]6O[C@@H]6O[C@H](CO)[C@@H](O)[C@H](O)[C@H]6O)CC[C@]5(C)[C@H]4CC[C@]3(C)[C@H]1[C@@H]2C
Kd (Angiotensin-converting enzyme 2 (ACE2, Homo sapiens, UniProt Q9BYF1); binding): 61.7 µM

CC(C)C[C@H](NC(=O)[C@H](CCCCN)NC(=O)[C@@H]1CCCN1C(=O)[C@@H](N)CCCNC(=N)N)C(=O)N[C@@H](CCCCN)C(=O)O
Ki (ADRA1A; cell-free assay, radioligand): > 10000 nM

N=C(N)NCCC[C@@H]1NC(=O)[C@H](Cc2ccc(O)cc2)NC(=O)[C@@H](CCCCN)NC(=O)[C@@H](Cc2ccccc2)NC1=O
Ki (OPRK1; ligand displacement, radioligand; cell membranes): 4850 nM

Cc1cc(O)cc(C)c1C[C@H](C)C(=O)N[C@@H]1C/C=C\CC[C@@H](C(N)=O)NC(=O)[C@H](Cc2ccccc2)NC(=O)[C@H](Cc2ccccc2)NC1=O
Ki (OPRK1; ligand displacement, radioligand; cell membranes): 185 nM

CC[C@H](C)[C@H](NC(=O)[C@H](CC(=O)O)NC(=O)[C@H](CC(N)=O)NC(=O)[C@@H](NC(=O)[C@H](Cc1ccccc1)NC(=O)[C@H](CO)NC(=O)CNC(=O)[C@H](CC(=O)O)NC(=O)[C@H](C)NC(=O)[C@@H](N)Cc1c[nH]cn1)[C@@H](C)O)C(=O)N[C@@H](CC(N)=O)C(=O)N[C@@H](CCCCN)C(=O)N[C@H](C(=O)N[C@@H](CC(C)C)C(=O)N[C@@H](CC(=O)O)C(=O)N[C@H](C(=O)N[C@H](C(=O)N[C@@H](C)C(=O)N[C@@H](C)C(=O)N[C@@H](CCC(N)=O)C(=O)N[C@@H](CCC(=O)O)C(=O)N[C@@H](Cc1ccccc1)C(=O)N[C@@H](CC(C)C)C(=O)N[C@@H](CC(=O)O)C(=O)N[C@@H](Cc1c[nH]c2ccccc12)C(=O)N[C@H](C(=O)N[C@H](C(=O)N[C@@H](CC(N)=O)C(=O)N[C@H](C(=O)N[C@@H](CCC(N)=O)C(=O)N[C@H](C(=O)N[C@H](C(=O)N[C@@H](CCC(=O)O)C(=O)O)[C@@H](C)O)C(C)C)[C@@H](C)O)[C@@H](C)CC)C(C)C)[C@@H](C)CC)[C@@H](C)CC)C(C)C
EC50 (GLP2R; reporter gene, agonist, luciferase): > 1000 nM

Cc1cc(O)cc(C)c1C[C@H](N)C(=O)N[C@H](C)C(=O)N[C@@H](Cc1ccccc1)C(=O)N[C@@H](CCCN)C(N)=O
Ki (OPRK1; ligand displacement, radioligand; cell membranes): 32 nM

CC[C@H](C)[C@H](NC(=O)[C@H](CC(C)C)NC(=O)[C@H](Cc1c[nH]c2ccccc12)NC(=O)[C@H](CCCCN)NC(=O)[C@H](CC(C)C)NC(=O)[C@H](Cc1ccccc1)NC(=O)[C@H](CCC(=O)O)NC(=O)[C@H](CCC(N)=O)NC(=O)[C@@H](NC(=O)[C@H](C)NC(=O)[C@H](CC(C)C)NC(=O)[C@H](CC(=O)O)NC(=O)[C@H](CC(=O)O)NC(=O)[C@H](CC(C)C)NC(=O)[C@H](CC(C)C)NC(=O)[C@H](CCCCN)NC(=O)[C@H](CC(N)=O)NC(=O)[C@H](Cc1ccc(O)cc1)NC(=O)[C@H](CC(=O)O)NC(=O)[C@H](CO)NC(=O)[C@@H](NC(=O)[C@H](Cc1ccccc1)NC(=O)[C@@H](NC(=O)CNC(=O)[C@H](CC(=O)O)NC(=O)[C@H](C)NC(=O)[C@@H](N)Cc1c[nH]cn1)[C@@H](C)O)[C@@H](C)O)[C@@H](C)O)C(=O)N[C@@H](CC(N)=O)C(=O)N[C@@H](CCC(N)=O)C(=O)N[C@@H](CCCCN)C(=O)N[C@H](C(=O)N[C@H](C(=O)N[C@@H](CCC(N)=O)C(=O)O)[C@@H](C)O)C(C)C
EC50 (GLP2R; reporter gene, agonist, luciferase): 1.41 nM

Cc1cccc(C)c1C[C@H](NC(=O)[C@@H](CCCNC(=N)N)NC(=O)[C@@H](N)Cc1c(C)cc(O)cc1C)C(=O)N[C@@H](CCCCN)C(N)=O
Ki (OPRK1; ligand displacement, radioligand; cell membranes): 4.7 nM

C[C@@H](NC(=O)[C@@H](N)Cc1ccc(O)cc1)C(=O)NCC(=O)N[C@@H](Cc1ccccc1)C(=O)N(C)CCC[C@@]1(c2ccc(F)cc2)OCc2cc(C#N)ccc21
Ki (ADRA1A; ligand displacement, radioligand): 6800 nM

Cc1cc(C)c(C[C@H](NC(=O)[C@@H](CCCNC(=N)N)NC(=O)[C@@H](N)Cc2c(C)cc(O)cc2C)C(=O)N[C@@H](CCCCN)C(N)=O)c(C)c1
Ki (OPRK1; ligand displacement, radioligand; cell membranes): 48 nM

CCCC[C@@H](NC(=O)[C@@H](N)Cc1ccc(O)cc1)C(=O)NCC(=O)N[C@@H](Cc1ccc(F)cc1)C(=O)N(C)CCC[C@@]1(c2ccc(F)cc2)OCc2cc(C#N)ccc21
Ki (ADRA1A; ligand displacement, radioligand): 6600 nM

Cc1cc(O)cc(C)c1C[C@H](C)C(=O)N[C@@H]1CCCCC[C@@H](C(N)=O)NC(=O)[C@H](Cc2ccccc2)NC(=O)[C@H](Cc2ccccc2)NC1=O
Ki (OPRK1; ligand displacement, radioligand; cell membranes): 302 nM

CSCC[C@H](NC(=O)[C@H](Cc1c[nH]c2ccccc12)NC(=O)[C@@H](N)CO)C(=O)N[C@H](C(=O)N[C@H](C(=O)N1CCC[C@H]1C(=O)N[C@@H](Cc1c[nH]c2ccccc12)C(=O)NCC(=O)N[C@@H](Cc1ccccc1)C(=O)N[C@@H](Cc1c[nH]cn1)C(=O)N[C@@H](CC(C)C)C(=O)N1CCC[C@H]1C(=O)O)[C@@H](C)O)[C@@H](C)O
Kd (Chaperonin GroEL (groEL, Escherichia coli, UniProt P0A6F5); binding, ITC): 1.4 µM
